Assay outcomes deposited in PubChem by Broad Institute.
S100A4 MyoIIA: S100A4-myosin IIA interaction inhibition; P26447; S100A4/TAMRA-MyoIIA peptide fluorescence polarization; inhibition, % at 10.7 µM; 0.14% of 360,000 active; AID 652163;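 active = mean inhibition of at least 70% across replicates, with every replicate also reaching that level; inconclusive = mean inhibition reaches 70% but some replicates fall short; inactive = mean inhibition below 70%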
Target sequence (P26447 whole entry, looked up): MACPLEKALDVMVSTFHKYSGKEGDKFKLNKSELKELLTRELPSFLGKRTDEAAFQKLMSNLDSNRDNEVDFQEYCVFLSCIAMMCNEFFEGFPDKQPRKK
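Material: human S100A4 monomer with TAMRA-labelled myosin IIA peptide; buffer or medium: HEPES pH 7.2 with CaCl2, KCl, NaCl, DTT, Triton; compound dosing: one concentration per compound; schedule: 5 min incubation before reading; benchmarks: neutral control DMSO, positive control TFP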
Xi reactivation: X-chromosome reactivation activator; AID 743238; activation, % at 7.58 µM; XiGFP mouse fibroblasts, % GFP-positive cells imaging, 3 d; cells co-treated with 5-aza-dC sensitizer; scaled so ellipticine positive control = 100%; 0.055% of 360,000 active;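 active = mean normalized replicate activation at least 10% and every replicate at or above 10%; inconclusive = only one of the two criteria met; inactive = mean below 10% and not all replicates reach 10%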;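 note: 0% = median of on-plate neutral control wells and 100% = ellipticine 6 µM median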
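Assay system: SV40-immortalized XiGFP fibroblast cells, line 68-5-11; buffer or medium: DMEM plus 5-aza-dC sensitizer; compound: one concentration, pinned; timing: compounds 3 days, fix/stain 15 min at room temperature; benchmarks: positive control ellipticine, 6 µM final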
DENV2 CPE: protects cells from dengue virus 2 cytopathic effect | 1.7% of 350,000 active | DENV2-infected cells, cytopathic effect rescue, plate reader | CPE inhibition, % at 9.99 µM; in the data active = CPE inhibition above about 20%, passing the limit was not always enough; inconclusive = no clear call, values can overlap the other calls; tested in BHK-21 cells;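 note: 0% = median of neutral control wells and 100% = median of positive control wells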
E-selectin induc: E-selectin induction on HUVECs. HUVEC E-selectin immunofluorescence imaging; normalized: neutral wells 0, TNF-alpha wells 100. P16581. activation, % at 7.58 µM. 0.37% of 260,000 active. AID 686992;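 active = mean E-selectin-positive cell signal at least 10% of the positive control, reached in at least 60% of replicates, without over 20% cell loss; inconclusive = no rule given, readout overlaps actives, possibly toxicity-flagged; inactive = the rest, including those meeting only one limit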
Target sequence (P16581 whole entry, looked up): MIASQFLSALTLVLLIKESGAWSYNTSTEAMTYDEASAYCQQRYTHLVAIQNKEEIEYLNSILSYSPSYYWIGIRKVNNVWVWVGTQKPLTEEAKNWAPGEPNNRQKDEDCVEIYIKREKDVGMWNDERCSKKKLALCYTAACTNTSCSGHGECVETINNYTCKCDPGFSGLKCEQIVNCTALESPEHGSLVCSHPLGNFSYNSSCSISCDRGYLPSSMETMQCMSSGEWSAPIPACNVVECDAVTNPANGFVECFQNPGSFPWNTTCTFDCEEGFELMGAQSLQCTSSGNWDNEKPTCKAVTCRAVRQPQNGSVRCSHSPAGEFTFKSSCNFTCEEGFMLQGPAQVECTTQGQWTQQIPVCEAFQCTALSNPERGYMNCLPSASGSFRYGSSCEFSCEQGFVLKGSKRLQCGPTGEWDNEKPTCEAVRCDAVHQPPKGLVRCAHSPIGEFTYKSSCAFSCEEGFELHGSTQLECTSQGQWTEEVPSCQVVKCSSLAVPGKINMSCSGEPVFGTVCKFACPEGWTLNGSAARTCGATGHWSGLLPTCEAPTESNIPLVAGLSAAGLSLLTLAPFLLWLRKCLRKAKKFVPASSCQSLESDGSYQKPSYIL
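Test system: HUVEC; input: 3,000 HUVEC/well; measured by: immunofluorescence imaging; read-out: % PE-positive cells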
Starred values were filed as active, the others as inactive; ? = inconclusive; nt = no result given; ! = not confirmed by another sample. Compounds with a hit are over-represented: about 2% of the library has one in this group of screens.

SMILES	S100A4 MyoIIA	Xi reactivation	DENV2 CPE	E-selectin induc
C[C@H]1CN([C@@H](C)CO)C(=O)c2cccc(NC(=O)c3ccc(-c4nccs4)cc3)c2O[C@@H]1CN(C)Cc1ccc(Cl)c(Cl)c1	11.8	-0.7	6.8	304.0*
O=C(NCC1CCCO1)C(c1ccccn1)N(Cc1ccccc1Cl)C(=O)CN1C(=O)c2ccccc2S1(=O)=O (stereo not drawn)	-2.7	0.1	nt	nt
Cc1nc(CCNC(=O)CC2C(=O)NCCN2CC(C)(C)C)nc2c1CCC2 (stereo not drawn)	3.6	0.4	13.0	-1.5
CC(C)CCOc1ccc(C2=NNC(=O)CC2)cc1	4.9	0.6	nt	0.7
Cc1noc(C)c1S(=O)(=O)N(C)C[C@H]1OCCCC[C@H](C)Oc2ccc(NC(=O)NC(C)C)cc2C(=O)N([C@H](C)CO)C[C@@H]1C	-8.5	0.0	102.5*	nt
Cc1c(Cl)c(C(=O)N2CCCCCC2)nn1C	15.4	0.4	5.0	3.3
C[C@H]1[C@@H](Cc2cc(Cl)cc(Cl)c2)N(c2ccccc2)c2ccccc2CN1Cc1ccccc1	9.1	0.1	43.4*	0.8
Fc1ccc(-n2c(-c3cccs3)nc3nc4ccccc4nc32)cc1	nt	0.1	nt	35.9*
CC(C)(C(=O)N1CCC1(C)C(=O)NS(=O)(=O)c1cccc(Cl)c1)c1ccccc1 (stereo not drawn)	-0.4	1.5	43.7*	0.0
CN(Cc1ccccc1)C(=O)c1cccc(NC(=O)Cc2ccc(NC(=O)C3CCCN(C(=O)CCc4ccccc4)C3)cc2)c1 (stereo not drawn)	-7.9	0.3	63.9*	-0.1
COc1ccc2c3c([nH]c2c1)[C@@H](CO)N(C(=O)CN(C)C)CC31CN(CC2CCCC2)C1	4.4	0.1	28.4*	0.1
CCC(=O)N1[C@@H](C#N)[C@H](c2ccccc2-c2ccccc2)[C@@H]1CO	0.1	0.0	46.8*	0.0
C#CCN(C[C@H]1[C@H](OC(=O)Nc2c(C)noc2C)[C@H](OC(=O)Nc2c(C)noc2C)C[C@@H](C(=O)OC)[C@H]1C(=O)OC)S(=O)(=O)c1ccc(C)cc1	1.8	0.5	69.5*	0.6
CCc1c(C2CC2)ncn1Cc1cccc(-c2ccccc2)c1	-1.4	0.1	20.4*	0.0
O=C(NCc1ccccc1)c1ccc2c(c1)C(=O)N(Cc1cccnc1)C2=O	5.9	0.1	?	nt
C[C@@H]1CCCCO[C@@H](CN(C)S(=O)(=O)c2ccccc2)[C@@H](C)CN([C@H](C)CO)C(=O)c2cc(NC(=O)CCCCCC(=O)Nc3ccccc3N)ccc2O1	5.6	-0.1	3.1	nt
C[C@H]1CN([C@@H](C)CO)C(=O)c2cc(NC(=O)Cn3cnnn3)ccc2O[C@@H]1CN(C)Cc1ccc2c(c1)OCO2	3.9	-0.1	-0.1	38.3*
COc1ccc(-c2ccc([C@@H]3[C@@H](C#N)N(C(=O)C4CCC4)[C@H]3CO)cc2)cc1	1.1	-0.1	72.3*	-0.4
CCS(=O)(=O)N1CC2(C1)[C@H](c1ccccc1)[C@@H](CO)N2C(=O)C1CC1	-3.6	0.0	22.6*	-0.2
COCc1[nH]nc2c1C(c1ccc3c(c1)OCO3)N(c1ccc(OC)cc1)C2=O (stereo not drawn)	-2.2	0.6	4.7	-0.2
CCCCCNC(=O)c1ccc(NS(=O)(=O)c2ccc3[nH]c(=O)[nH]c3c2)cc1	-0.6	0.3	-0.3	0.4
COc1ccc2c3c([nH]c2c1)[C@@H](CO)N(Cc1cccc(F)c1)CC31CCN(Cc2ccccn2)CC1	8.5	0.2	2.8	-0.3
CN=C(Nc1cc(C)nn1CCC#N)c1ccc(F)cc1	-3.0	nt	-1.2	nt
COc1ccc(CCNC(=O)CCS(=O)(=O)c2ccc3c(c2)NC(=O)CS3)cc1OC	2.1	0.0	-3.6	0.2
CC(=O)Nc1ccc(NC(=O)/C=C/c2ccccc2)cc1	-3.5	0.1	-2.4	-0.2
SMILES	S100A4 MyoIIA	Xi reactivation	DENV2 CPE	E-selectin induc
COc1cc(OC)cc(-c2c(C#Cc3ccsc3)c3cc(-c4cc(OC)c(OC)c(OC)c4)ccc3n2C)c1	-3.8	0.0	37.9*	0.2
CCOP(=O)(OCC)c1ccc2c(c1)C(=O)c1ccccc1CC2	2.2	0.0	45.9*	0.1
CCCN(CCC)c1nc(-c2ccccn2)nc2ccccc12	-5.6	0.7	0.6	0.8
COc1ccccc1C#Cc1ccc2c(c1)[C@@H]1[C@@H](CCN1S(=O)(=O)c1ccc(F)cc1)[C@@H](CO)N2	-0.8	0.0	29.3*	0.6
CCOC(=O)Nc1ccc(N2CCOCC2)c(S(=O)(=O)N2CCOCC2)c1	-3.6	-0.1	26.2*	0.0
O=C(C[C@@H]1CC[C@@H]2[C@H](COC[C@H](O)CN2Cc2ccc(Cl)cc2)O1)NCc1cccc(F)c1	18.6	1.5	9.9	0.0
C[C@H](CO)N1C[C@H](C)[C@H](CN(C)S(=O)(=O)c2cccs2)OCCCC[C@H](C)Oc2ccc(NC(=O)c3ccccc3)cc2C1=O	nt	0.1	2.8	0.2
CNc1nc(N)c([N+](=O)[O-])c(NCc2ccccc2)n1	-0.2	0.2	76.1*	-1.4
OC[C@@H]1[C@@H](c2ccc(-c3ccccc3F)cc2)[C@@H]2CN(Cc3ccncc3)CCCCN12	nt	0.0	22.3*	-0.2
O=C(NCc1cccnc1)c1cccc(NC(=O)c2ccco2)c1	2.0	nt	nt	nt
C[n+]1c(-c2ccccc2)cc2c(=Cc3ccccc3)c3ccccc3n21	-50.2	1.1	0.7	220.4*
C[C@H](CO)N1C[C@H](C)[C@H](CN(C)Cc2ccncc2)Oc2ncc(/C=C/c3ccccc3)cc2C1=O	8.7	-2.1	23.1*	0.1
COc1cc(OC)cc(-c2oc3cccnc3c2C#CCCO)c1	-5.8	0.0	-8.2	nt
C[C@H]1CN([C@@H](C)CO)C(=O)CCCn2cc(nn2)CO[C@@H]1CN(C)C(=O)Nc1cccc2ccccc12	4.1	0.0	0.4	0.0
O=C(NCCN1CCCC1)C1CCC(=O)N(CCCN2CCOCC2)C1 (stereo not drawn)	0.9	-0.1	35.2*	0.2
Cc1noc(C)c1S(=O)(=O)Nc1ccc2c(c1)CC(=O)N([C@@H](C)CO)C[C@H](C)[C@@H](CN(C)C)O2	-2.6	-0.5	-1.3	-0.1
Cc1noc(C)c1NC(=O)Nc1ccc2c(c1)C(=O)N([C@H](C)CO)C[C@H](C)[C@H](CN(C)C)O2	14.4	-0.3	-4.1	0.2
O=C(NCCN1C(=O)C2C3C=CC(C3)C2C1=O)Nc1ccc(Br)cc1 (stereo not drawn)	-0.4	0.4	4.9	0.8
O=C(N/N=C/c1ccc(OC(=O)c2ccc([N+](=O)[O-])cc2)cc1)c1cccnc1	-12.3	0.1	-3.2	0.3
CCC(=O)N1CC2(CN(Cc3ccccc3Cl)C2)c2c([nH]c3cc(OC)ccc23)[C@@H]1CO	-2.4	-0.1	5.1	0.2
C[C@H](CO)N1C[C@H](C)[C@H](CN(C)C(=O)Nc2cccc3ccccc23)OCCCC[C@H](C)Oc2ccc(NC(=O)NC3CCCCC3)cc2C1=O	-4.0	0.3	4.7	nt
OC[C@@H]1[C@H](c2ccccc2)C2(CN(Cc3nccs3)C2)N1CCC(F)(F)F	6.9	0.1	25.5*	-0.3
CCCc1cn([C@H]2C[C@@H]3O[C@@H](CO)CC[C@@H]3O[C@@H]2CCc2ccc(C#CCc3ccccc3)cc2)nn1	-4.9	nt	-5.3	nt
O=C(CCCN1C(=O)c2cccc3cccc(c23)C1=O)NCCN1CCOCC1	6.4	0.0	-3.1	-1.4
Cc1noc(C)c1NC(=O)N(C)C[C@@H]1Oc2c(NS(=O)(=O)c3ccc(F)cc3)cccc2C(=O)N([C@@H](C)CO)C[C@H]1C	1.3	0.0	0.2	0.0
C[C@H](CO)N1C[C@H](C)[C@@H](CN(C)C(=O)NC2CCCCC2)Oc2c(NC(=O)Nc3ccc(C(F)(F)F)cc3)cccc2C1=O	-3.3	0.4	28.7*!	0.0
O=C(NCc1ccccc1)c1ccccc1	-1.1	nt	20.4*	nt
